Reference: ChEMBL document CHEMBL4138275, “Taccalonolide Microtubule Stabilizers Generated Using Semisynthesis Define the Effects of Mono Acyloxy Moieties at C-7 or C-15 and Disubstitutions at C-7 and C-25” (J Nat Prod, 2018)
pIC50: −log10 of the molar value. The source made the active and inactive calls. The calls are words filed in the database; no cut-off is given here.

Experiments:
HeLa [1] = test: Antiproliferative activity against human HeLa cells after 48 hrs by sulforhodamine B assay; type: functional, cell-based
Summary of the method: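 HeLa cells (STR-validated) grown in BME with 10% FBS and gentamycin, seeded 2500/well, left to adhere overnight, then exposed to compounds for 48 h. Cell density read by sulforhodamine B staining. IC50 is the concentration giving 50% inhibition of cell density versus vehicle, fitted by nonlinear regression. Mean of 3 or 4 experiments, each in triplicate, ±SD.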

HeLa [2] = test: Induction of microtubule stabilization in human HeLa cells assessed as formation of multiple aberrant mitotic spindle at 5 times IC50 after 18 hrs by indirect immunofluorescence assay; type: cell-based
Summary of the method: (§1)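 HeLa cells treated for 18 h at 5-fold each compound's own antiproliferative IC50, with EtOH as vehicle control. Mitotic and interphase microtubules stained by indirect immunofluorescence with a β-tubulin antibody and viewed by fluorescence microscopy.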

HeLa [3] = test: Induction of microtubule stabilization in human HeLa cells assessed as bundling of interphase microtubule at 5 times IC50 after 18 hrs by indirect immunofluorescence assay; type: cell-based; summary of the method: as §1
Sus scrofa [4] = organism: Sus scrofa; test: Induction of porcine brain tubulin polymerization at 5 uM by turbidimetric method
Summary of the method: (§2)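 Compound or vehicle (1% EtOH) added; samples prepared on ice, then warmed to 37 °C to start polymerization. Rate and extent followed turbidimetrically at 340 nm.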

[5] = Toxicity in ip dosed athymic nude mouse harboring tumor; type: organism-based; conditions: in vivo
Summary of the method: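 Dose tolerance was assessed in tumor-bearing mice carrying drug-sensitive or drug-resistant xenografts, with compound given by ip injection. A cumulative maximal tolerated dose was determined.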

NCI/ADR-RES [6] = test: Antitumor activity against human NCI/ADR-RES cells xenografted in athymic nude mouse assessed as reduction in tumor growth at 40 ug administered intratumorally on day day 0, 3, 6, 10 and 14 measured on day 0 post dose; type: functional, cell-based
Summary of the method: (§3)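 NCI/ADR-RES tumor fragments implanted s.c. in flanks of female athymic nude mice. At about 250 mm3 (100−465 mm3), mice were grouped (n = 7−9). Tumors were injected directly with 200 μL on days 0, 3, 6, 10 and 14: 20 μg in 10% EtOH/PBS, paclitaxel 40 μg in 1% Cremophor/EtOH in PBS, or vehicle. Volume = length × width × height by calipers.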

NCI/ADR-RES [7] = test: Antitumor activity against human NCI/ADR-RES cells xenografted in athymic nude mouse assessed as reduction in tumor growth at 40 ug administered intratumorally on day 0, 3, 6, 10 and 14 measured on day 12 to 14 post dose; type: functional, cell-based; summary of the method: as §3
NCI/ADR-RES [8] = test: Antitumor activity against human NCI/ADR-RES cells xenografted in athymic nude mouse assessed as reduction in tumor growth at 40 ug administered intratumorally on day 0, 3, 6, 10 and 14 measured up to 14 days during compound dosing; type: functional, cell-based; summary of the method: as §3
Sus scrofa [9] = organism: Sus scrofa; test: Induction of porcine brain tubulin polymerization at 5 to 20 uM by turbidimetric method; summary of the method: as §2
NCI/ADR-RES [10] = test: Antitumor activity against human NCI/ADR-RES cells xenografted in athymic nude mouse administered via ip; type: functional, cell-based
NCI/ADR-RES [11] = test: Antitumor activity against human NCI/ADR-RES cells xenografted in athymic nude mouse assessed as reduction in tumor growth at 20 ug administered intratumorally on day day 0, 3, 6, 10 and 14 measured on day 0 post dose; type: functional, cell-based
Summary of the method: (§4)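 NCI/ADR-RES tumor fragments implanted s.c. in the flanks of female athymic nude mice. Randomized at a mean tumor volume of 250 mm3 (range 100−465). Dosing was 20 μg in 200 μL of 10% EtOH/PBS by intratumoral injection on days 0, 3, 6, 10 and 14; vehicle and paclitaxel groups ran alongside. Caliper volume = L×W×H. Mice were euthanized at 1500 mm3. Two-way ANOVA with Tukey post hoc.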

NCI/ADR-RES [12] = test: Antitumor activity against human NCI/ADR-RES cells xenografted in athymic nude mouse assessed as reduction in tumor growth at 20 ug administered intratumorally on day 0, 3, 6, 10 and 14 measured on day 10 post dose; type: functional, cell-based; summary of the method: as §3
Mus musculus [13] = test: Toxicity in athymic nude mouse xenografted with human NCI/ADR-RES cells assessed as weight loss at 20 ug administered intratumorally on day 0, 3, 6, 10 and 14 measured on day 10; type: organism-based; conditions: in vivo, other; summary of the method: as §4
NCI/ADR-RES [14] = test: Antitumor activity against human NCI/ADR-RES cells xenografted in athymic nude mouse assessed as reduction in tumor growth at 20 ug administered intratumorally on day 0, 3, 6, 10 and 14 measured on day 12 to 14 post dose; type: functional, cell-based; summary of the method: as §4
NCI/ADR-RES [15] = test: Antitumor activity against human NCI/ADR-RES cells xenografted in athymic nude mouse assessed as delay in tumor growth at 20 ug administered intratumorally on day 0, 3, 6, 10 and 14 measured up to 54 days starting from 5 days post last dose; type: functional, cell-based; summary of the method: as §3
NCI/ADR-RES [16] = test: Antitumor activity against human NCI/ADR-RES cells xenografted in athymic nude mouse assessed as tumor volume at 20 ug administered intratumorally on day 0, 3, 6, 10 and 14 measured up to 45 days starting from 5 days post last dose; type: functional; summary of the method: as §3
NCI/ADR-RES [17] = test: Antitumor activity against human NCI/ADR-RES cells xenografted in athymic nude mouse assessed as reduction in tumor growth at 20 ug administered intratumorally on day 0, 3, 6, 10 and 14 measured on day 12; type: functional, cell-based; summary of the method: as §4
Mus musculus [18] = test: Toxicity in athymic nude mouse xenografted with human NCI/ADR-RES cells assessed as adverse effect at 20 ug administered intratumorally on day 0, 3, 6, 10 and 14 measured on day 12; type: organism-based; conditions: in vivo, other; summary of the method: as §4
NCI/ADR-RES [19] = test: Antitumor activity against human NCI/ADR-RES cells xenografted in athymic nude mouse assessed as time required to show half of the tumors to reach tumor volume <1500 mm3 at 20 ug administered intratumorally on day 0, 3, 6, 10 and 14 measured after 5 days; type: functional; summary of the method: as §4

SMILES | pIC50 (HeLa [1]) | Activity (HeLa [2]) | Activity (HeLa [3]) | Activity (Sus scrofa [4]) | MTD [5] | Activity (NCI/ADR-RES [10]) | other results
CC(=O)O[C@H]1[C@H]2[C@H]([C@@H]3[C@@H](OC(=O)C(C)C)[C@@H]4[C@H]([C@H](C)[C@H]5O[C@]56OC(=O)[C@@](C)(O)[C@]46C)[C@@]3(C)[C@H]1OC(C)=O)[C@@H](O)C(=O)[C@H]1C[C@@H]3O[C@@H]3[C@H](OC(C)=O)[C@]21C | 7.97 | Active | Active | Active | < 10 mg/kg | – | –
CC(=O)O[C@H]1C(=O)[C@@]2(C)[C@H]([C@H](OC(=O)c3ccccc3)[C@]3(O)C[C@H](OC(=O)[C@H](O)[C@@H](NC(=O)c4ccccc4)c4ccccc4)C(C)=C1C3(C)C)[C@]1(OC(C)=O)CO[C@@H]1C[C@@H]2O | – | – | – | – | – | – | Activity (NCI/ADR-RES [6]): inactive; Activity (NCI/ADR-RES [7]): Active; Activity (NCI/ADR-RES [8]): inactive
CC(=O)O[C@H]1[C@H]2[C@H]([C@@H]3[C@@H](O)[C@@H]4[C@H]([C@H](C)[C@H]5O[C@]56OC(=O)[C@@](C)(O)[C@]46C)[C@@]3(C)[C@H]1OC(C)=O)[C@@H](OC(=O)C(C)(C)C)C(=O)[C@H]1C[C@@H]3O[C@@H]3[C@H](OC(C)=O)[C@]21C | 8.05 | Active | Active | Active | – | – | –
CC(=O)O[C@H]1[C@H]2[C@H]([C@@H]3[C@@H](O)[C@@H]4[C@H]([C@H](C)[C@H]5O[C@]56OC(=O)[C@@](C)(OC(=O)C5CC5)[C@]46C)[C@@]3(C)[C@H]1OC(C)=O)[C@@H](OC(=O)C1CC1)C(=O)[C@H]1C[C@@H]3O[C@@H]3[C@H](OC(C)=O)[C@]21C | 6.89 | Active | Active | – | – | – | –
CC(=O)O[C@H]1[C@H]2[C@H]([C@@H]3[C@@H](O)[C@@H]4[C@H]([C@H](C)[C@H]5O[C@]56OC(=O)[C@@](C)(OC(=O)CC(C)C)[C@]46C)[C@@]3(C)[C@H]1OC(C)=O)[C@@H](OC(=O)CC(C)C)C(=O)[C@H]1C[C@@H]3O[C@@H]3[C@H](OC(C)=O)[C@]21C | 6.60 | Active | Active | – | – | – | –
CC(=O)O[C@H]1[C@H]2[C@H]([C@@H]3[C@@H](O)[C@@H]4[C@H]([C@H](C)[C@H]5O[C@]56OC(=O)[C@@](C)(O)[C@]46C)[C@@]3(C)[C@H]1OC(C)=O)[C@@H](O)C(=O)[C@H]1C[C@@H]3O[C@@H]3[C@H](OC(C)=O)[C@]21C | 8.38 | – | – | – | – | inactive | Activity (Sus scrofa [9]): Active
CC(=O)O[C@H]1[C@H]2[C@H]([C@@H]3[C@@H](OC(=O)C4CC4)[C@@H]4[C@H]([C@H](C)[C@H]5O[C@]56OC(=O)[C@@](C)(O)[C@]46C)[C@@]3(C)[C@H]1OC(C)=O)[C@@H](O)C(=O)[C@H]1C[C@@H]3O[C@@H]3[C@H](OC(C)=O)[C@]21C | 7.56 | Active | Active | Active | < 10 mg/kg | – | –
CC(=O)O[C@@H]1[C@H]2[C@H]3[C@H]([C@H](OC(C)=O)[C@H](OC(C)=O)[C@]2(C)[C@H]2[C@H](C)[C@H]4O[C@]45OC(=O)[C@@](C)(O)[C@]5(C)[C@H]12)[C@]1(C)[C@H](C[C@@H]2O[C@@H]2[C@@H]1OC(C)=O)C(=O)[C@@H]3O | 7.64 | – | – | – | – | Active | –
CC(=O)O[C@H]1[C@H]2[C@H]([C@@H]3[C@@H](OC(=O)CC(C)C)[C@@H]4[C@H]([C@H](C)[C@H]5O[C@]56OC(=O)[C@@](C)(O)[C@]46C)[C@@]3(C)[C@H]1OC(C)=O)[C@@H](O)C(=O)[C@H]1C[C@@H]3O[C@@H]3[C@H](OC(C)=O)[C@]21C | 8.57 | Active | Active | Active | < 10 mg/kg | inactive | Activity (NCI/ADR-RES [11]): Active; Activity (NCI/ADR-RES [12]): Active; Activity (Mus musculus [13]): Non-Toxic; Activity (NCI/ADR-RES [14]): Active; Activity (NCI/ADR-RES [15]): Active; Activity (NCI/ADR-RES [16]): <1500 mm3
CC(=O)O[C@H]1[C@H]2[C@H]([C@@H]3[C@@H](O)[C@@H]4[C@H]([C@H](C)[C@H]5O[C@]56OC(=O)[C@@](C)(O)[C@]46C)[C@@]3(C)[C@H]1OC(C)=O)[C@@H](OC(=O)CC(C)C)C(=O)[C@H]1C[C@@H]3O[C@@H]3[C@H](OC(C)=O)[C@]21C | 8.62 | Active | Active | Active | < 10 mg/kg | inactive | Activity (NCI/ADR-RES [11]): Active; Activity (NCI/ADR-RES [17]): Active; Activity (Mus musculus [18]): Non-Toxic; Activity (NCI/ADR-RES [14]): Active; Time (NCI/ADR-RES [19]): 38 days
CC(=O)O[C@H]1[C@H]2[C@H]([C@@H]3[C@@H](O)[C@@H]4[C@H]([C@H](C)[C@H]5O[C@]56OC(=O)[C@@](C)(O)[C@]46C)[C@@]3(C)[C@H]1OC(C)=O)[C@@H](OC(=O)C(C)C)C(=O)[C@H]1C[C@@H]3O[C@@H]3[C@H](OC(C)=O)[C@]21C | 7.72 | Active | Active | – | – | – | –
CC(=O)O[C@H]1[C@H]2[C@H]([C@@H]3[C@@H](O)[C@@H]4[C@H]([C@H](C)[C@H]5O[C@]56OC(=O)[C@@](C)(OC(=O)C(C)C)[C@]46C)[C@@]3(C)[C@H]1OC(C)=O)[C@@H](OC(=O)C(C)C)C(=O)[C@H]1C[C@@H]3O[C@@H]3[C@H](OC(C)=O)[C@]21C | 6.10 | Active | – | – | – | – | –
CC(=O)O[C@H]1[C@H]2[C@H]([C@@H]3[C@@H](OC(=O)C(C)(C)C)[C@@H]4[C@H]([C@H](C)[C@H]5O[C@]56OC(=O)[C@@](C)(O)[C@]46C)[C@@]3(C)[C@H]1OC(C)=O)[C@@H](O)C(=O)[C@H]1C[C@@H]3O[C@@H]3[C@H](OC(C)=O)[C@]21C | 8.38 | Active | Active | – | < 10 mg/kg | – | –
